Here are results for four compounds from ChEMBL document CHEMBL4002546, “Evaluation of 7-arylaminopyrazolo[1,5-a]pyrimidines as anti-Plasmodium falciparum, antimalarial, and Pf-dihydroorotate dehydrogenase inhibitors” (Eur J Med Chem, 2017).

The term pIC50 denotes the IC50 on a negative log10 scale, so that one unit is a factor of ten. One may read the inhibition in vivo as the drop in the measured response relative to a control, in per cent.

The subject of series [1] is Plasmodium falciparum. Put plainly: Antiplasmodial activity against chloroquine-resistant/mefloquine-sensitive Plasmodium falciparum W2 infected in human A+ erythrocytes assessed as inhibition of parasite growth by HRP2 detection based assay. Format: functional, cell-based. A digest of the protocol:
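W2 blood-stage culture in A+ human erythrocytes in RPMI 1640 with 10% A+ human serum at 37 °C, under 3% O2/5% CO2. Growth was read with monoclonal antibodies against histidine- and alanine-rich protein II (HRPII). IC50 was estimated by curve fitting against drug-free controls.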

Series [2] has as its system Plasmodium falciparum. Put plainly: Antiplasmodial activity against chloroquine-resistant Plasmodium falciparum W2 infected in human A+ erythrocytes assessed as inhibition of [3H]-hypoxanthine incorporation after 42 hrs by beta counting method. Format: functional, cell-based. The method, boiled down: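 W2 parasites cultured at 37 °C in A+ human erythrocytes in RPMI 1640 with 10% A+ human serum, under low O2 (3% O2, 5% CO2). Compound dilutions were tested at 1% parasitemia and 1% haematocrit. [3H]-hypoxanthine uptake was read by beta counting after 42 h. IC50 was derived by curve fitting relative to drug-free controls.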

Series [3] is described as follows: Cytotoxicity against African green monkey BGM cells assessed as lethality after 24 hrs by neutral red dye based assay. The following applies: chlorocebus aethiops, read-out: MLD50. Format: cell-based. The method, boiled down: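 BGM monkey kidney cells grown in RPMI 1640 with 10% heat-inactivated foetal serum and gentamicin. Cells were seeded at 1 × 10⁵ cells/mL and left 18 h to adhere. Compounds were added across a 1000–1 dilution range for 24 h at 37 °C in 5% CO2. Cells took up neutral red for 2 h, were fixed with formaldehyde/CaCl2 and extracted with alcohol-acetic acid, then read at A540. Viability is % of untreated cells; MLD50 was calculated from this.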

The nature of series [4]: Selectivity index, ratio of MLD50 for african green monkey BGM cells to IC50 for chloroquine-resistant Plasmodium falciparum W2 infected in human A+ erythrocytes by [3H]-hypoxanthine incorporation assay. Format: toxicity, cell-based. Conditions: read-out: Selectivity Index.
The target of series [5] is Dihydroorotate dehydrogenase (quinone), mitochondrial (Homo sapiens) (UniProt Q02127). Put plainly: Inhibition of recombinant human DHODH assessed as residual activity at 50 uM using L-dihydroorotate as substrate by DCIP-based colorimetric assay relative to control. A digest of the protocol: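 Recombinant human DHODH at 20 nM final, in 50 mM Tris pH 8.15 with 150 mM KCl and 0.1% Triton X-100. Substrate was 1 mM L-dihydroorotate, with CoQ0 as acceptor and DCIP as dye. DCIP reduction was followed at 610 nm for 60 s at 25 °C, against a no-enzyme reference. Four replicates per concentration; activity is % of the uninhibited control.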

Series [6] can be described thus: Inhibition of N-terminally truncated Plasmodium falciparum SUMO-tagged DHODH (159 to 569 residues) expressed in Escherichia coli BL21(DE3) using L-dihydroorotate as substrate by DCIP-based colorimetric assay. A digest of the protocol:
(§1)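 Recombinant PfDHODH expressed in E. coli BL21(DE3) from a SUMO-His construct, IPTG-induced. Purified by Ni-NTA, then ULP1 tag cleavage, then size exclusion. Activity measured as continuous DCIP reduction at 600 nm over 60 s at 25 °C. Reaction: 50 mM Tris pH 8.15, 150 mM KCl, 0.1% Triton X-100, 1 mM L-dihydroorotate, 100 µM CoQ₀, 60 µM DCIP, 50 nM enzyme. Four replicates per concentration; activity relative to no-inhibitor control. IC50 from nonlinear fit.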

The test system of series [7] is Plasmodium falciparum. The series can be described thus: Inhibition of N-terminally truncated Plasmodium falciparum SUMO-tagged DHODH (159 to 569 residues) expressed in Escherichia coli BL21(DE3) assessed as residual activity at 50 uM using L-dihydroorotate as substrate by DCIP-based colorimetric assay relative to control. The method, boiled down: as §1
In series [8] the test system is Plasmodium falciparum. Put plainly: Antiplasmodial activity against chloroquine-resistant Plasmodium falciparum W2 infected in human A+ erythrocytes after 48 hrs by SYBR Green based fluorescence assay. Type of series: functional, cell-based. Conditions: W2, 48 h. A digest of the protocol: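 W2 parasites kept at 37 °C in A+ human red cells in RPMI 1640 with 10% A+ human serum, under 3% O2/5% CO2/91% N2. Serial dilutions were run at 0.5% parasitemia and 2% haematocrit for 48 h at 37 °C. Cells were lysed in Tris/EDTA/saponin/Triton buffer with SYBR Safe for 30 min in the dark, then read at ex 485/em 535 nm. IC50 was curve-fitted against drug-free controls.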

Series [9] concerns Plasmodium berghei. Put plainly: Antimalarial activity against Plasmodium berghei NK65 infected in mouse assessed as reduction in parasitemia at 5 mg/kg, po administered daily for 3 consecutive days starting 24 hrs post inoculum challenge containing parasitized red blood cells measured on day 5 by giemsa staining based microscopic method. Format: functional. A digest of the protocol: (§2)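 P. berghei NK65 maintained by weekly blood passage. Mice inoculated i.p. with 1 × 10⁶ infected erythrocytes, randomized after ~24 h into groups of five. Oral dosing at 5 mg/kg once daily for 3 days, freshly diluted in 3% DMSO in RPMI; vehicle and amodiaquine controls. Parasitemia read on Giemsa-stained, methanol-fixed tail-blood thin smears. Inhibition is relative to untreated mice, taken as 100% growth.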

Series [10] deals with Plasmodium berghei. The series can be described thus: Antimalarial activity against Plasmodium berghei NK65 infected in mouse assessed as reduction in parasitemia at 5 mg/kg, po administered daily for 3 consecutive days starting 24 hrs post inoculum challenge containing parasitized red blood cells measured on day 7 by giemsa staining based microscopic method. Format: functional. A digest of the protocol: as §2

The subject of series [11] is Plasmodium berghei. The series can be described thus: Antimalarial activity against Plasmodium berghei NK65 infected in mouse assessed as reduction in parasitemia at 5 mg/kg, po administered daily for 3 consecutive days starting 24 hrs post inoculum challenge containing parasitized red blood cells measured on day 9 by giemsa staining based microscopic method. Format: functional. The method, boiled down: as §2

The test system of series [12] is Plasmodium berghei. The series can be described thus: Antimalarial activity against Plasmodium berghei NK65 infected in mouse assessed as reduction in parasitemia at 5 mg/kg, po administered daily for 3 consecutive days starting 24 hrs post inoculum challenge containing parasitized red blood cells measured on day 11 by giemsa staining based microscopic method. Type of series: functional. The method, boiled down:
as §2

Series [13] is described as follows: Solubility of the compound at >100 uM. Type of series: physicochemical.
Series [14] can be described thus: Selectivity index, ratio of MLD50 for african green monkey BGM cells to IC50 for chloroquine-resistant Plasmodium falciparum W2 infected in human A+ erythrocytes by SYBR Green based fluorescence assay. Format: toxicity, cell-based.

pIC50: −log10 of the molar value.

Chain of Dihydroorotate dehydrogenase (quinone), mitochondrial (Homo sapiens) (Q02127 whole entry): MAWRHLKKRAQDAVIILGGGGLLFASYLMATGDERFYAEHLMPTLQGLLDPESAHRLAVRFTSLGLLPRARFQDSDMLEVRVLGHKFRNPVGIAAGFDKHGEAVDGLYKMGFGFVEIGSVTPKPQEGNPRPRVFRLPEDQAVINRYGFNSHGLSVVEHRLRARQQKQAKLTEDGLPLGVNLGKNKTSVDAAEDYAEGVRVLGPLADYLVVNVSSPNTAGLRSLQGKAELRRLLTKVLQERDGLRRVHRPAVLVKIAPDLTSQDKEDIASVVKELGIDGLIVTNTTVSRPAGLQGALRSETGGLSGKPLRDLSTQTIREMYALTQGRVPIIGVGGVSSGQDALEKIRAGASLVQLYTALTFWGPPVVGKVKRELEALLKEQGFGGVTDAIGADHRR

As to `CCN(CC)CCCC(C)Nc1cc(C)nc2nc(C(F)(F)F)nn12` (stereo unspecified), the pIC50 in series [1] was 4.41.
Still for that read-out and setting: then `FC(F)(F)c1cc(Nc2cc(Cl)cc(Cl)c2)n2nc(C(F)(F)F)nc2n1`, with 4.91; and `COc1ccc(Nc2cc(C)nc3nc(C(F)(F)F)nn23)cc1`, with 6.40.
As to `Cc1cc(Nc2ccc3ccccc3c2)n2nc(C(F)(F)F)cc2n1`, the negative-log IC50 (pIC50) in [2] is 5.92; in [6] it was 5.22; in series [8], 5.92. In addition, in series [3], the CC50 at 24 h is 561 µM. The selectivity ratio in series [4] and in series [14] was 468 in each case. The Activity turned out to be 56.8% in series [5] and 67.5% in [7]. In addition, the inhibition in vivo at 5 mg/kg in series [9] is 50%; in series [10], 61%; in series [11] it was 47%; in series [12], 59%. Moreover, the solubility entry in series [13] is reported as “Insoluble”.
